Test results as given in ChEMBL document CHEMBL4118244, “Design, synthesis and biological evaluation of benzofuran appended benzothiazepine derivatives as inhibitors of butyrylcholinesterase and antimicrobial agents” (Bioorg Med Chem, 2018).
≈ marks a conversion by molar mass, not a printed value. Calls of active or inactive are those of the source. The rule behind the calls is not given here.

Key:
Aspergillus brasiliensis [1] = test: Antifungal activity against Aspergillus brasiliensis PTCC 5011; format: functional
Aspergillus niger [2] = test: Antifungal activity against Aspergillus niger ATCC 16404; format: functional
Bacillus spizizenii [3] = test: Antibacterial activity against Bacillus subtilis ATCC 6633 assessed as diameter of inhibition zone at 200 ug per disc after 24 hrs by agar disc diffusion method; format: functional; conditions: ATCC 6633, 24 h, read-out: DIZ
Method in brief: (§1)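 Agar disc diffusion. Compounds at 20 mg mL⁻¹ in DMSO, filter-sterilised. 100 µL of 10⁸ CFU mL⁻¹ bacteria spread on nutrient agar. 6 mm discs carried 10 µl (200 µg per disc), with DMSO discs as negative control. Incubation 24 h at 37 °C. Read-out is inhibition zone diameter, mean of 3 repeats (±1 mm).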

Aspergillus brasiliensis [4] = test: Antifungal activity against Aspergillus brasiliensis PTCC 5011 assessed as diameter of inhibition zone at 200 ug per disc after 72 hrs by agar disc diffusion method; format: functional; conditions: PTCC 5011, 72 h, read-out: DIZ
Method in brief: (§2)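 Agar disc diffusion against mold. Compounds at 20 mg mL⁻¹ in DMSO, filter-sterilised. 6 mm discs carried 10 µl (200 µg per disc), with DMSO discs as negative control. Incubation 72 h at 30 °C. Read-out is growth inhibition zone diameter, mean of 3 repeats (±1 mm).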

Candida albicans [5] = test: Antifungal activity against Candida albicans ATCC 10231; format: functional
Candida albicans [6] = test: Antifungal activity against Candida albicans ATCC 10231 assessed as diameter of inhibition zone at 200 ug per disc after 48 hrs by agar disc diffusion method; format: functional; conditions: ATCC 10231, 48 h, read-out: DIZ
Method in brief: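 Yeast tested by agar disc diffusion. Compounds at 20 mg mL⁻¹ in DMSO, filter-sterilised. 6 mm discs carried 10 µl (200 µg per disc), with DMSO discs as negative control. Incubation 48 h at 30 °C. Zone diameter was averaged over 3 repeats (±1 mm).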

Salmonella paratyphi [7] = test: Antibacterial activity against Salmonella paratyphi A serotype ATCC 5702; format: functional
Shigella dysenteriae [8] = test: Antibacterial activity against Shigella dysenteriae PTCC 1188; format: functional
Pseudomonas aeruginosa [9] = test: Antibacterial activity against Pseudomonas aeruginosa ATCC 27853 assessed as diameter of inhibition zone at 200 ug per disc after 24 hrs by agar disc diffusion method; format: functional; conditions: ATCC 27853, 24 h, read-out: DIZ; method in brief: as §1
[10] = test system: Staphylococcus epidermidis; test: Antibacterial activity against Staphylococcus epidermidis ATCC 12228 assessed as diameter of inhibition zone at 200 ug per disc after 24 hrs by agar disc diffusion method; format: functional; conditions: ATCC 12228, 24 h, read-out: DIZ; method in brief: as §1
Klebsiella pneumoniae [11] = test: Antibacterial activity against Klebsiella pneumoniae ATCC 10031; format: functional
Escherichia coli [12] = test: Antibacterial activity against Escherichia coli ATCC 10536 assessed as diameter of inhibition zone at 200 ug per disc after 24 hrs by agar disc diffusion method; format: functional; conditions: ATCC 10536, 24 h, read-out: DIZ; method in brief: as §1
Salmonella paratyphi [13] = test: Antibacterial activity against Salmonella paratyphi A serotype ATCC 5702 assessed as diameter of inhibition zone at 200 ug per disc after 24 hrs by agar disc diffusion method; format: functional, Salmonella enterica subsp. enterica serovar Paratyphi A; conditions: Salmonella enterica, ATCC 5702, 24 h; read-out: DIZ; method in brief: as §1
Cholinesterase = Cholinesterase (Equus caballus, UniProt P81908); test: Inhibition of equine serum BChE using butyrylthiocholine iodide as substrate pretreated for 15 mins followed by substrate addition measured for 6 mins by Ellman's method
Method in brief: (§3)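 Ellman spectrophotometric assay in 0.1 M phosphate buffer pH 8.0 with DTNB, 25 °C. AChE (electric eel, Type V-S) or BChE was preincubated 15 min with compound before adding acetylthiocholine iodide or butyrylthiocholine iodide, respectively. Absorbance change at 412 nm was read for 6 min. Five concentrations were tested in triplicate, corrected by a nonenzymatic blank, with a no-inhibitor reference.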

Staphylococcus aureus [14] = test: Antibacterial activity against Staphylococcus aureus ATCC 29737 assessed as diameter of inhibition zone at 200 ug per disc after 24 hrs by agar disc diffusion method; format: functional; conditions: ATCC 29737, 24 h, read-out: DIZ; method in brief: as §1
[15] = biological target: Acetylcholinesterase (Electrophorus electricus) (UniProt O42275); test: Inhibition of electric eel AChE using acetylthiocholine iodide as substrate pretreated for 15 mins followed by substrate addition measured for 6 mins by Ellman's method; method in brief: as §3
Aspergillus niger [16] = test: Antifungal activity against Aspergillus niger ATCC 16404 assessed as diameter of inhibition zone at 200 ug per disc after 72 hrs by agar disc diffusion method; format: functional; conditions: ATCC 16404, 72 h, read-out: DIZ; method in brief: as §2
Proteus vulgaris [17] = test: Antibacterial activity against Proteus vulgaris PTCC 1182; format: functional
[18] = test system: Staphylococcus epidermidis; test: Antibacterial activity against Staphylococcus epidermidis ATCC 12228; format: functional
Klebsiella pneumoniae [19] = test: Antibacterial activity against Klebsiella pneumoniae ATCC 10031 assessed as diameter of inhibition zone at 200 ug per disc after 24 hrs by agar disc diffusion method; format: functional; conditions: ATCC 10031, 24 h, read-out: DIZ; method in brief: as §1
Bacillus spizizenii [20] = test: Antibacterial activity against Bacillus subtilis ATCC 6633; format: functional
Shigella dysenteriae [21] = test: Antibacterial activity against Shigella dysenteriae PTCC 1188 assessed as diameter of inhibition zone at 200 ug per disc after 24 hrs by agar disc diffusion method; format: functional; conditions: PTCC 1188, 24 h, read-out: DIZ; method in brief: as §1
Pseudomonas aeruginosa [22] = test: Antibacterial activity against Pseudomonas aeruginosa ATCC 27853; format: functional
Staphylococcus aureus [23] = test: Antibacterial activity against Staphylococcus aureus ATCC 29737; format: functional
Proteus vulgaris [24] = test: Antibacterial activity against Proteus vulgaris PTCC 1182 assessed as diameter of inhibition zone at 200 ug per disc after 24 hrs by agar disc diffusion method; format: functional; conditions: PTCC 1182, 24 h, read-out: DIZ; method in brief: as §1
Escherichia coli [25] = test: Antibacterial activity against Escherichia coli ATCC 10536; format: functional

Chain of Acetylcholinesterase (Electrophorus electricus) (O42275 24-633 limits assumed): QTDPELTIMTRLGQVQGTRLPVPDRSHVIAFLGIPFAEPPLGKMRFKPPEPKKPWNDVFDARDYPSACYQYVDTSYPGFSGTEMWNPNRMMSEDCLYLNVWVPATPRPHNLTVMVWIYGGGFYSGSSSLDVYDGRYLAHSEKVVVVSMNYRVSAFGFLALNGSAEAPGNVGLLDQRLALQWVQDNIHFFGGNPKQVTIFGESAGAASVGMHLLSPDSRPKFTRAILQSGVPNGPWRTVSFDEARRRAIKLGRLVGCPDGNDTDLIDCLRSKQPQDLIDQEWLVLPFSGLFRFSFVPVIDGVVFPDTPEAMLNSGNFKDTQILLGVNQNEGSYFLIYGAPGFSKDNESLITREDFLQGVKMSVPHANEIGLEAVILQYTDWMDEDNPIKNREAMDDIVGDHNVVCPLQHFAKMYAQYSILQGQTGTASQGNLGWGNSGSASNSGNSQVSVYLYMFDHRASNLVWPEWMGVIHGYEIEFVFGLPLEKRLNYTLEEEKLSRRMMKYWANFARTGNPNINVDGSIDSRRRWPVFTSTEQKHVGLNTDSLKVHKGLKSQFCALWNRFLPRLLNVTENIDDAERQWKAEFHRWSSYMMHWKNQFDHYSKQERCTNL
Chain of Cholinesterase (P81908 whole entry): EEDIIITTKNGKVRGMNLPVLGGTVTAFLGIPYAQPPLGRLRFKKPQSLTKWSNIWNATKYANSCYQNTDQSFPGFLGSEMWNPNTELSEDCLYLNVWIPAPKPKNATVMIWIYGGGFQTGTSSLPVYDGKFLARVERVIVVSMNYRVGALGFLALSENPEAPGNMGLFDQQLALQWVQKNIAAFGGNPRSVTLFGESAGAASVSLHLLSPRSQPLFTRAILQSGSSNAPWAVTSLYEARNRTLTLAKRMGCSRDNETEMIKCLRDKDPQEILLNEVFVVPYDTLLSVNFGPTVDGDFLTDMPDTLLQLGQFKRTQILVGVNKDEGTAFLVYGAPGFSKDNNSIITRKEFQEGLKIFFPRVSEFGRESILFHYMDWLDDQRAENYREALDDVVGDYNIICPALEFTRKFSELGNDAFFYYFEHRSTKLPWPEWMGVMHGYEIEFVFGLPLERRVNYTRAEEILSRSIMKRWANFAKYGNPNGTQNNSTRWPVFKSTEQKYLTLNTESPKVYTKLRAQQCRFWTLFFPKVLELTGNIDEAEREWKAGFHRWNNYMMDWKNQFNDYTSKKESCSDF

| SMILES | MIC (Aspergillus brasiliensis [1]) | MIC (Aspergillus niger [2]) | zone of inhibition at 200 µg/disc (Bacillus spizizenii [3]) [mm] | zone of inhibition at 200 µg/disc (Aspergillus brasiliensis [4]) [mm] | MIC (Candida albicans [5]) | zone of inhibition at 200 µg/disc (Candida albicans [6]) [mm] | MIC (Shigella dysenteriae [8]) | zone of inhibition at 200 µg/disc (Pseudomonas aeruginosa [9]) [mm] | zone of inhibition at 200 µg/disc [10] [mm] | MIC (Klebsiella pneumoniae [11]) | zone of inhibition at 200 µg/disc (Escherichia coli [12]) [mm] | zone of inhibition at 200 µg/disc (Salmonella paratyphi [13]) [mm] | zone of inhibition at 200 µg/disc (Staphylococcus aureus [14]) [mm] | inhibition [15] | zone of inhibition at 200 µg/disc (Aspergillus niger [16]) [mm] | MIC (Proteus vulgaris [17]) | MIC [18] | zone of inhibition at 200 µg/disc (Klebsiella pneumoniae [19]) [mm] | MIC (Bacillus spizizenii [20]) [µg/mL] | zone of inhibition at 200 µg/disc (Shigella dysenteriae [21]) [mm] | also measured |
| --- | --- | --- | --- | --- | --- | --- | --- | --- | --- | --- | --- | --- | --- | --- | --- | --- | --- | --- | --- | --- | --- |
| Brc1ccc2oc(C3=Nc4ccccc4SC(c4cccc5ccccc45)C3)cc2c1 (configuration not stated) | inactive | inactive | 12 | < 6 | 25 µg/mL (≈ 51.6 µM) | 14 | 50 µg/mL (≈ 103 µM) | < 6 | < 6 | inactive | < 6 | < 6 | 10 | inactive | < 6 | 12.5 µg/mL (≈ 25.8 µM) | inactive | < 6 | 5 (≈ 10.3 µM) | 14 | MIC (Salmonella paratyphi [7]; Salmonella enterica subsp. enterica serovar Paratyphi A): inactive; IC50 (Cholinesterase; read-out: IC50): 17 µM; MIC (Pseudomonas aeruginosa [22]): inactive; MIC (Staphylococcus aureus [23]): 5 µg/mL (≈ 10.3 µM); zone of inhibition at 200 µg/disc (Proteus vulgaris [24]): 19 mm; MIC (Escherichia coli [25]): inactive |
| O=[N+]([O-])c1cccc(C2CC(c3cc4cc(Br)ccc4o3)=Nc3ccccc3S2)c1 (configuration not stated) | 0.5 µg/mL (≈ 1.04 µM) | 0.25 µg/mL (≈ 0.522 µM) | 19 | 23 | inactive | < 6 | inactive | < 6 | < 6 | inactive | < 6 | 23 | < 6 | inactive | 20 | inactive | inactive | < 6 | 12.5 (≈ 26.1 µM) | < 6 | MIC (Salmonella paratyphi [7]; Salmonella enterica): 0.5 µg/mL (≈ 1.04 µM); IC50 (Cholinesterase): Not Active; MIC (Pseudomonas aeruginosa [22]): inactive; MIC (Staphylococcus aureus [23]): inactive; zone of inhibition at 200 µg/disc (Proteus vulgaris [24]): < 6 mm; MIC (Escherichia coli [25]): inactive |
